Experimental data taken from ChEMBL document CHEMBL1154322, “Optimization of the antitumor efficacy of a synthetic mitochondrial toxin by increasing the residence time in the cytosol” (J Med Chem, 2009).
Activity calls are given as the source filed them. The rule behind the calls is not given here.

Key:
[1] = Drug accumulation in BAEC in presence of MRP1/2 inhibitor Reversan by inductively coupled plasma spectrometry relative to untreated control; type: ADME, Bos taurus; conditions: cattle
How it was run: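 BAE cells incubated 2 h with 50 μM arsenical with or without 5 μM Reversan; cellular arsenic by inductively coupled plasma spectrometry, expressed as % increase in accumulation; triplicates, two experiments.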

HEK293 [2] = assay: Resistance index, ratio of IC50 for mouse MEF3.8 cells overexpressing MRP6 to IC50 for wild type […]; type: functional
HEK293 [3] = assay: Resistance index, ratio of IC50 for HEK293 cells overexpressing MRP5 to IC50 for wild type HEK293 cells; type: functional, Homo sapiens
How it was run: (§1)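 Transfected MDCKII (MRP1-3), HEK293 (MRP4, MRP5) or MEF3.8 (MRP6, MDR1, BCRP) lines grown in DMEM with 10% calf serum; IC50 for proliferation arrest of each transfectant divided by IC50 of non-transfected parental cells.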

[4] = Resistance index, ratio of IC50 for MDCK2 cells overexpressing MRP3 to IC50 for wild type MDCK2 cells; type: functional, Canis lupus familiaris; how it was run: as §1
[5] = Resistance index, ratio of IC50 for MDCK2 cells overexpressing MRP2 to IC50 for wild type MDCK2 cells; type: functional, Canis lupus familiaris; how it was run: as §1
[6] = Resistance index, ratio of IC50 for MDCK2 cells overexpressing MRP1 to IC50 for wild type MDCK2 cells; type: functional, Canis lupus familiaris; how it was run: as §1
[7] = Drug accumulation in BAEC assessed as accumulation rate up to 4 hrs by inductively coupled plasma spectrometry relative to 4-(N-(S-Glutathionylacetyl)amino)phenylarsonous acid; type: ADME, Bos taurus; conditions: cattle
How it was run: (§2)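 BAE cells seeded in 6-well plates, attached overnight, fresh medium, then 50 μM arsenical for up to 4 h; cytosolic arsenic by inductively coupled plasma spectrometry; accumulation rate (pmol As per 10^6 cells per min) from linear least-squares fit; triplicates.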

[8] = Drug accumulation in BAEC assessed as accumulation rate up to 4 hrs by inductively coupled plasma spectrometry relative to 4-(N-(S-cysteinylacetyl)amino)phenylarsonous acid; type: ADME, Bos taurus; conditions: cattle; how it was run: as §2
[9] = Drug accumulation in BAEC assessed as accumulation rate up to 4 hrs by inductively coupled plasma spectrometry relative to 4-(N-(S-cysteinylglycylacetyl)amino)phenylarsonous acid; type: ADME, Bos taurus; conditions: cattle; how it was run: as §2
BXPC-3 [10] = assay: Antitumor activity against human BxPC3 cells xenografted in BALB/c mouse assessed as tumor doubling time at 0.25 mg/kg/day, sc (Rvb= 9.4 +/- 1.4 days); type: functional; conditions: route subcutaneous
BXPC-3 [11] = assay: Antitumor activity against human BxPC3 cells xenografted in BALB/c mouse assessed as tumor doubling time at 0.5 mg/kg/day, sc (Rvb= 9.4 +/- 1.4 days); type: functional; conditions: route subcutaneous
Mus musculus [12] = assay: Toxicity in human BxPC3 cells xenografted BALB/c mouse at 0.25 mg/kg/day, sc for 28 days; type: organism-based, BXPC-3; set-up: route subcutaneous; conditions: in vivo, 672 h
How it was run: (§3)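 Female Balb C nude mice bearing s.c. BxPC-3 tumors given compound via 28-day s.c. flank micro-osmotic pumps; animal weight measured every 2 or 3 days and signs of toxicity observed.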

Mus musculus [13] = assay: Toxicity in human BxPC3 cells xenografted BALB/c mouse at 0.5 mg/kg/day, sc for 28 days; type: organism-based, BXPC-3; set-up: route subcutaneous; conditions: in vivo, 672 h; how it was run: as §3
BXPC-3 [14] = assay: Antiangiogenic activity against human BxPC3 cells xenografted in BALB/c mouse assessed as reduction of tumor blood vessel density at 0.25 mg/kg/day, sc dosed for 18 days; type: functional, organism-based
How it was run: (§4)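 Female 7-9 week Balb C nude mice given 3 × 10^6 BxPC-3 cells s.c. in proximal midline; at ~50 mm3, randomized and given s.c. flank micro-osmotic pumps (vehicle or 0.25 mg/kg/day) for 18 days. Excised tumors formalin-fixed, paraffin sections immunostained for CD31 (microvessels counted in five hot spots) or PCNA (positive cells per 100 tumor cells, three fields); one-way ANOVA.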

BXPC-3 [15] = assay: Antitumor activity against human BxPC3 cells xenografted in BALB/c mouse assessed as reduction of tumor proliferative index at 0.25 mg/kg/day, sc dosed for 18 days; type: functional, organism-based; how it was run: as §4
BXPC-3 [16] = assay: Antitumor activity against human BxPC3 cells xenografted in BALB/c mouse assessed as tumor doubling time at 5 mg/kg/day, sc dosed for 18 days; type: functional, organism-based
BXPC-3 [17] = assay: Potency ratio, ratio of antitumor activity of 4-(N-(S-Glutathionylacetyl)amino)phenylarsonous acid to compound antitumor activity against human BxPC3 cells xenografted in BALB/c; type: functional
BXPC-3 [18] = assay: Antiproliferative activity against human BxPC3 cells after 72 hrs by MTT assay; type: functional, cell-based; conditions: BXPC-3, 72 h
How it was run: (§5)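 Cells seeded in 96-well plates, attached overnight at 37 °C, 5% CO2, then cultured 72 h in medium with 10% fetal calf serum plus compound. Viability by MTT, formazan dissolved in DMSO, absorbance 550 nm; expressed as % of untreated control; IC50 = concentration inhibiting proliferation by 50%.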

MCF7 = assay: Antiproliferative activity against human MCF7 cells after 72 hrs by MTT assay; type: functional, cell-based; conditions: MCF7, 72 h; how it was run: as §5
PANC-1 = assay: Antiproliferative activity against human PANC1 cells after 72 hrs by MTT assay; type: functional, cell-based; conditions: PANC-1, 72 h; how it was run: as §5
HCT-116 = assay: Antiproliferative activity against human HCT116 cells after 72 hrs by MTT assay; type: functional, cell-based; conditions: HCT-116, 72 h; how it was run: as §5
[19] = tested on: Lewis lung carcinoma cell line; assay: Antiproliferative activity against mouse LLC cells after 72 hrs by MTT assay; type: functional, cell-based; how it was run: as §5
HT-1080 = assay: Antiproliferative activity against human HT1080 cells after 72 hrs by MTT assay; type: functional, cell-based; conditions: HT-1080, 72 h; how it was run: as §5
K562 = assay: Antiproliferative activity against human K562 cells after 72 hrs by MTT assay; type: functional, cell-based; conditions: K562, 72 h; how it was run: as §5
[20] = Antiproliferative activity against MDCK2 cells after 72 hrs by MTT assay; type: functional, cell-based; conditions: Canis lupus familiaris, MDCK-II; how it was run: as §5
[21] = Antiproliferative activity against mouse bEND.3 cells after 72 hrs by MTT assay; type: functional, cell-based; conditions: BEND3, 72 h; how it was run: as §5
[22] = Antiproliferative activity against HMEC1 cells after 72 hrs by MTT assay; type: functional, cell-based; conditions: Homo sapiens, HMEC-1, 72 h; how it was run: as §5
[23] = Potency ratio, ratio of IC50 for 4-(N-(S-Glutathionylacetyl)amino)phenylarsonous acid to compound for BAEC after 48 hrs by propidium iodide staining; type: functional, Bos taurus
[24] = Reduction of cell viability in BAEC after 48 hrs by propidium iodide staining; type: functional, cell-based; conditions: Bos taurus
[25] = Antiproliferative activity against BAEC after 72 hrs by MTT assay in presence of 3 uM MRP1/2 inhibitor Reversan and 20 uM gamma-glutamyl cysteine synthase inhibitor buthionine sulfoximine; type: functional, cell-based; conditions: Bos taurus
[26] = Antiproliferative activity against BAEC after 72 hrs by MTT assay in presence of 3 uM MRP1/2 inhibitor Reversan; type: functional, cell-based; conditions: Bos taurus
[27] = Antiproliferative activity against BAEC after 72 hrs by MTT assay in presence of 20 uM gamma-glutamyl cysteine synthase inhibitor buthionine sulfoximine; type: functional, cell-based; conditions: Bos taurus
[28] = (§6) Antiproliferative activity against BAEC after 72 hrs by MTT assay; type: functional, Bos taurus; how it was run: as §5
BAEC [29] = assay: as §6; type: functional; conditions: Bos taurus; how it was run: as §5
[30] = Antiproliferative activity against BAEC after 72 hrs by MTT assay in presence of 100 uM gamma-glutamyl cysteine synthase inhibitor buthionine sulfoximine; type: functional, Bos taurus
BAEC [31] = assay: Antiproliferative activity against MRP1/2 inhibitor Reversan pretreated BAEC at 0.3 uM after 72 hrs by MTT assay; type: functional, cell-based; conditions: Bos taurus
How it was run: (§7)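 BAE cells pretreated 30 min with 15 μM MK571 or 2 μM Reversan, then incubated with 0.3 μM compound for 72 h; viability by MTT as % of control; mean ± SD of triplicates.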

BAEC [32] = assay: Antiproliferative activity against MRP1/2 inhibitor MK571 pretreated BAEC at 0.3 uM after 72 hrs by MTT assay; type: functional; conditions: Bos taurus; how it was run: as §7
BAEC [33] = assay: Antiproliferative activity against OATP inhibitor DIDS pretreated BAEC at 3 uM after 24 hrs by MTT assay; type: functional, cell-based; conditions: Bos taurus
How it was run: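 BAE cells untreated or pretreated 30 min with 500 μM DIDS, then 3 μM compound for 24 h; viability by MTT, % of control; triplicates, two experiments.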

[34] = Potency ratio, ratio of IC50 for 4-(N-(S-cysteinylacetyl)amino)phenylarsonous acid to compound for BAEC after 24 hrs by MTT assay; type: functional, Bos taurus
[35] = Potency ratio, ratio of IC50 for 4-(N-(S-cysteinylglycylacetyl)amino)phenylarsonous acid to compound for BAEC after 24 hrs by MTT assay; type: functional, Bos taurus
[36] = Potency ratio, ratio of IC50 for 4-(N-(S-Glutathionylacetyl)amino)phenylarsonous acid to compound for BAEC after 24 hrs by MTT assay; type: functional, Bos taurus
HEK293 [37] = assay: Resistance index, ratio of IC50 for HEK293 cells overexpressing MRP4 to IC50 for wild type HEK293 cells; type: functional, Homo sapiens; how it was run: as §1
HEK293 [38] = assay: Resistance index, ratio of IC50 for mouse MEF3.8 cells overexpressing BCRP to IC50 for wild type […]; type: functional
HEK293 [39] = assay: Resistance index, ratio of IC50 for mouse MEF3.8 cells overexpressing MDR1 to IC50 for wild type […]; type: functional

N[C@H](CSCC(=O)Nc1ccc([As](O)O)cc1)C(=O)O
Drug uptake [1]: 114%

N[C@H](CSCC(=O)Nc1ccc([As](O)O)cc1)C(=O)NCC(=O)O
Drug uptake [1]: 197%

CC(C)(SCC(=O)Nc1ccc([As](O)O)cc1)[C@@H](N)C(=O)O
Ratio IC50 (HEK293 [2]): 1.3 | Ratio IC50 (HEK293 [3]): 0.4 | Ratio IC50 [4]: 0.8 | Ratio IC50 [5]: 4.6 | Ratio IC50 [6]: 3.7 | fold change (FC) [7]: 85 | fold change (FC) [8]: 10 | fold change (FC) [9]: 9 | Activity (BXPC-3 [10]): 15.6 days | Activity (BXPC-3 [11]): 13.8 days | Activity (Mus musculus [12]): Non-toxic | Activity (Mus musculus [13]): Non-toxic | Activity (BXPC-3 [14]): Active | Activity (BXPC-3 [15]): Active | Activity (BXPC-3 [16]): Active | Ratio IC50 (BXPC-3 [17]): 20 | IC50 (BXPC-3 [18]): 21 µM | IC50 (MCF7): 9.4 µM | IC50 (PANC-1): 6.4 µM | IC50 (HCT-116): 5.9 µM | IC50 [19]: 5.3 µM | IC50 (HT-1080): 4.1 µM | IC50 (K562): 1.8 µM | IC50 [20]: 2.4 µM | IC50 [21]: 2.5 µM | IC50 [22]: 2 µM | Ratio IC50 [23]: 21 | IC50 [24]: 3.5 µM | IC50 [25]: 0.02 µM | IC50 [26]: 0.13 µM | IC50 [27]: 0.07 µM | Activity [28]: 440 nM | Activity (BAEC [29]): inactive | Activity [30]: 16 nM | Activity (BAEC [31]): Active | Activity (BAEC [32]): Active | Activity (BAEC [33]): inactive | Ratio IC50 [34]: 6 | Ratio IC50 [35]: 8 | Ratio IC50 [36]: 44 | Drug uptake [1]: 52% | Ratio IC50 (HEK293 [37]): 0.5 | Ratio IC50 (HEK293 [38]): 1.1 | Ratio IC50 (HEK293 [39]): 1.2

N[C@@H](CCC(=O)N[C@@H](CSCC(=O)Nc1ccc([As](O)O)cc1)C(=O)NCC(=O)O)C(=O)O
IC50 (BXPC-3 [18]): 270 µM | IC50 (MCF7): 51 µM | IC50 (PANC-1): 43 µM | IC50 (HCT-116): 43 µM | IC50 [19]: 41 µM | IC50 (HT-1080): 25 µM | IC50 (K562): 14 µM | IC50 [20]: 13 µM | IC50 [21]: 42 µM | IC50 [22]: 23 µM | IC50 ([28]; Bos taurus, BAEC, 72 h): 10 µM
